Experimental data published in ChEMBL document CHEMBL1124929, “Indolo[2,1-a]isoquinolines. Syntheses, steroid hormone receptor binding affinities, and cytostatic activity” (1990).

Tests used:
[1] = test system: MDA-MB-231; test: Effect on [3H]thymidine incorporation into MDA-MB 231 human breast cancer cells at 1x10E-5 M; type: functional
How it was run: (§1)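 Cells were seeded at ~2 × 10⁴ per well, treated from the next day in 0.1% DMSO, with DMSO controls. MCF-7 cells were held in charcoal-stripped NCS for 2 weeks, treated for 5 days and re-dosed on day 4. MDA-MB 231 cells were grown in McCoy 5a/10% NCS and treated for 2 days. At the end, 1 µCi [³H]thymidine per well was added for 2 h. Result is % T/C, mean of three experiments × six dishes.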

[2] = test system: MCF7; test: Effect on [3H]thymidine incorporation into MCF-7 human breast cancer cells at 1x10E-6M; type: functional; how it was run: as §1
[3] = test system: MDA-MB-231; test: Cytostatic effect on hormone-independent MDA-MB 231 human breast cancer cell proliferation at 1x10E-5 M; type: functional
How it was run: (§2)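 Cells were plated at about 2 × 10⁴ per well in six-well dishes. MCF-7 cells were grown in modified improved MEM with 5% NCS, switched to charcoal-treated NCS two weeks before the test, and exposed for 5 days with a re-dose on day 4. MDA-MB 231 cells were grown in McCoy 5a with 10% NCS and exposed for 2 days. Compounds were given 1 day after plating in 0.1% DMSO, with DMSO-matched controls. Read-out was cell number as % T/C, mean of three experiments with six dishes.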

[4] = test system: MCF7; test: Effect on [3H]-thymidine incorporation into MCF-7 human breast cancer cells at 1x10E-5 M; type: functional; how it was run: as §1
[5] = test system: MCF7; test: Effect on hormone-dependent MCF-7 human breast cancer cell proliferation at 1x10E-5 M; type: functional; how it was run: as §2
[6] = test system: MDA-MB-231; test: Cytostatic effect on hormone-independent MDA-MB 231 human breast cancer cell proliferation at 1x10E-6M; type: functional; how it was run: as §2
[7] = test system: MCF7; test: Effect on hormone-dependent MCF-7 human breast cancer cell proliferation at 1x10E-6M; type: functional; how it was run: as §2
[8] = test system: MDA-MB-231; test: Effect on [3H]-thymidine incorporation into MDA-MB 231 human breast cancer cells at 1x10E-6M; type: functional; how it was run: as §1
[9] = target: T1, Estrogen receptor (Mus musculus) (UniProt O08537+P19785); test: Inhibition of 0.4 ug estrone-stimulated uterine growth in mice at 50.0 ug subcutaneous dose; type: functional
T1 sequence (O08537 whole entry, looked up): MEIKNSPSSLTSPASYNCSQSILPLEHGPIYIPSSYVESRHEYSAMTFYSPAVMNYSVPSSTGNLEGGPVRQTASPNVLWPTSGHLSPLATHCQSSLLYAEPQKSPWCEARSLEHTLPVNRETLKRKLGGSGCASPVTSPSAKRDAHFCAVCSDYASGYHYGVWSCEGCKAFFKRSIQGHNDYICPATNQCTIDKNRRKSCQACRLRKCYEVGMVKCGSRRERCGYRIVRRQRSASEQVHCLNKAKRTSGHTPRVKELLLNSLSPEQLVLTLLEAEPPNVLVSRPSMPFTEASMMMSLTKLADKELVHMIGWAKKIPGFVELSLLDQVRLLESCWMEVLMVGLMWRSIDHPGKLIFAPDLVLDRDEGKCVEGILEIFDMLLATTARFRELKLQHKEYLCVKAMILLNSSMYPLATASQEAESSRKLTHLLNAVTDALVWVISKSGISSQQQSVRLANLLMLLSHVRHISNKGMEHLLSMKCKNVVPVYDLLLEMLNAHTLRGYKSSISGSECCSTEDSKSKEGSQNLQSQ
T1 sequence (P19785 whole entry, looked up): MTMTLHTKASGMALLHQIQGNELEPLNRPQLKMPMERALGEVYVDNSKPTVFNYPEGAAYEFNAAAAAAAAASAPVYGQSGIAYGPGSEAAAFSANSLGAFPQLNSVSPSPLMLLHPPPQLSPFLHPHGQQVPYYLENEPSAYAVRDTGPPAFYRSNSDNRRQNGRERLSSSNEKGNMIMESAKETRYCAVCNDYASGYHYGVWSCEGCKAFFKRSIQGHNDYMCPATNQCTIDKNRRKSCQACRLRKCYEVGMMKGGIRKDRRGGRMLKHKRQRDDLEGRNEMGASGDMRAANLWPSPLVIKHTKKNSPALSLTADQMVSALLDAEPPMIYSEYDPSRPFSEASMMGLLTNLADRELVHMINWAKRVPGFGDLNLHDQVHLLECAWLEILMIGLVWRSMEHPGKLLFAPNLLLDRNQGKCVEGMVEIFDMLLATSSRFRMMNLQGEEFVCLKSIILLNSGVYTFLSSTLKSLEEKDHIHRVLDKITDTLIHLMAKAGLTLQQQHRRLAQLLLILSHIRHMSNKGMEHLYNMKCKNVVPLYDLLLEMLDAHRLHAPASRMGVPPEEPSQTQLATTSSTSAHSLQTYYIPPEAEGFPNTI
How it was run: (§3)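 Immature 20-day-old female NMRI mice received sc injections on three consecutive days. Each injection held 0.4 µg estrone plus the compound in PEG/saline 1:1. […] Significance was tested by Mann-Whitney U test.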

[10] = test system: MCF7; test: Effect on [3H]thymidine incorporation into MCF-7 human breast cancer cells at 1x10E-5 M; type: functional; how it was run: as §1
[11] = target: T1, Estrogen receptor (Mus musculus); test: Inhibition of 0.4 ug estrone-stimulated uterine growth in mice at 2 ug subcutaneous dose; type: functional; how it was run: as §3
[12] = target: T2, Androgen receptor (Mus musculus) (UniProt P19091); test: Inhibition of seminal vesicle weight in intact mice at 100 ug
T2 sequence (whole entry): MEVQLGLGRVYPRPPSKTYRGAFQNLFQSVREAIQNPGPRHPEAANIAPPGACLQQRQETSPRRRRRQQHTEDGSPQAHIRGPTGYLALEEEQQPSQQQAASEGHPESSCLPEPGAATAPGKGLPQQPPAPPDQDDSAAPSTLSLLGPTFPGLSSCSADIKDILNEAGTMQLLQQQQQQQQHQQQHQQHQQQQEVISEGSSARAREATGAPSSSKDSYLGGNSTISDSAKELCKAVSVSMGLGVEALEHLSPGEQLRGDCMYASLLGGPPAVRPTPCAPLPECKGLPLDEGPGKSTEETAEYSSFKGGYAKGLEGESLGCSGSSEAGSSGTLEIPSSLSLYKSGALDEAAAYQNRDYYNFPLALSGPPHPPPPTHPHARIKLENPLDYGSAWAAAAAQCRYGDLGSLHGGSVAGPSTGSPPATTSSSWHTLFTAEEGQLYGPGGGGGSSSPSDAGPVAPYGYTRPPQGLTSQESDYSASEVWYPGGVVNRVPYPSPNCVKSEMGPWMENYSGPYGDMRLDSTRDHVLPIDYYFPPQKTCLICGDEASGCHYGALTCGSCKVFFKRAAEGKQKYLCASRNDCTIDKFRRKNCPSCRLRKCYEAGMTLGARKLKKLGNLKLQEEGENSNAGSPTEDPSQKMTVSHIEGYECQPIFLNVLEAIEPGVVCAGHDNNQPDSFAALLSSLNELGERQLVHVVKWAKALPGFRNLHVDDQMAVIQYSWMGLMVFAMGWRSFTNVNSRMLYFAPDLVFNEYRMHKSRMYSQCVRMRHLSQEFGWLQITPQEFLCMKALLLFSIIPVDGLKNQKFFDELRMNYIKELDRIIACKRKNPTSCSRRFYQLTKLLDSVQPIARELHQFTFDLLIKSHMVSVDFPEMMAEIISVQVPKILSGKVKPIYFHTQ

[13] = test system: MCF7; test: Effect on hormone-dependent MCF-7 human breast cancer cell proliferation at 5x10E-6M; type: functional; how it was run: as §2
[14] = target: T1, Estrogen receptor (Mus musculus); test: Inhibition of 0.4 ug estrone-stimulated uterine growth in mice at 250 ug subcutaneous dose; type: functional; how it was run: as §3
[15] = organism: Bos taurus; test: Relative binding affinity(RBA) as ratio of progesterone and compound required to displace [3H]-org 2058 binding to Progesterone receptor by 50%
How it was run: (§4)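 Receptor source was calf uterine cytosol (105000g supernatant, 3 mg/mL protein in assay). Buffers were Tris/EDTA pH 7.4, with NaN₃ for ER, molybdate/glycerol for AR, and sucrose for PR. Tracers were 1 nM [³H]estradiol, [³H]mibolerone or [³H]Org 2058. Incubation was at 0–4 °C for 16 h (ER) or 2 h (AR, PR), with 4–6 competitor concentrations. Nonspecific binding used 2 µM of the unlabeled hormone. Separation was by dextran-coated charcoal. RBA is the ratio of IC50 values for hormone and compound ×100, mean of two triplicate experiments.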

[16] = target: T1, Estrogen receptor (Mus musculus); test: (§5) Estrogenic activity in uterotrophic assay in immature mice at 2 ug subcutaneous dose; type: functional
How it was run: (§6)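 Immature female NMRI mice, 20 days old, in groups of 6-10, were dosed sc once daily for three consecutive days. Compounds were given in PEG/0.9% saline 1:1; vehicle controls were included. Animals were killed 24 h after the last dose. Uteri were fixed in Bouin solution and the effect was taken as uterine dry weight (mg)/body weight (g) ×100, given as mean ± SD.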

[17] = target: T2, Androgen receptor (Mus musculus); test: Relative effect on seminal vesicle weight in adult and castrated mice supplemented with 0.3 mg TP at 1000 ug dose; type: functional, tissue-based
How it was run: (§7)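 Adult male mice, 23–25 g, six per group, were used intact or castrated via the scrotal route under ether 5 days before the test. Castrates received 0.3 mg testosterone propionate daily. Compounds were injected daily in olive oil for nine days. Seminal vesicles were taken 24 h later, fixed in Bouin solution, dried overnight at 100 °C and weighed. Result is organ mg/body g ×100; % inhibition = [1 − treated/control] × 100.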

[18] = target: T1, Estrogen receptor (Mus musculus); test: Inhibition of 0.4 ug estrone-stimulated uterine growth in mice at 10.0 ug subcutaneous dose; type: functional; how it was run: as §3
[19] = target: T1, Estrogen receptor (Mus musculus); test: (§8) Estrogenic activity in uterotrophic assay in immature mice at 10.0 ug subcutaneous dose; type: functional; how it was run: as §6
[20] = target: T3, Androgen Receptor (Bos taurus) (UniProt Q5EM59); test: Relative binding affinity(RBA) for 50% displacement of [3H]mibolerone from Androgen receptor compared to testorone; how it was run: as §4
T3 sequence (whole entry): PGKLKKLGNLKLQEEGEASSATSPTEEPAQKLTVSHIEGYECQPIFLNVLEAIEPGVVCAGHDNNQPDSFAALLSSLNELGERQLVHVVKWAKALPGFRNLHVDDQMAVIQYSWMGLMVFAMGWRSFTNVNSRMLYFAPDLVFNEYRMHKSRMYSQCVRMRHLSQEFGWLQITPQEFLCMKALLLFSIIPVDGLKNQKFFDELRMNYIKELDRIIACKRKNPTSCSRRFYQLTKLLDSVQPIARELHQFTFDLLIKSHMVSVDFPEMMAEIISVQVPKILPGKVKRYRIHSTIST

[21] = test system: MDA-MB-231; test: Effect on [3H]thymidine incorporation into MDA-MB 231 human breast cancer cells at 5x10E-6M; type: functional; how it was run: as §1
[22] = target: T1, Estrogen receptor (Mus musculus); test: (§9) Estrogenic activity in uterotrophic assay in immature mice at 250 ug subcutaneous dose; type: functional; how it was run: as §6
[23] = target: T1, Estrogen receptor (Mus musculus); test: as §8; type: functional; how it was run: as §6; remark: listed apart in the source
[24] = target: T2, Androgen receptor (Mus musculus); test: Inhibition of testosterone-stimulated seminal vesicle growth in castrated mice supplemented with 0.3 mg of TP at 1000.0 ug; type: functional; how it was run: as §7
[25] = target: Estrogen receptor (Bos taurus) (UniProt Q9XSB5+P49884); test: Relative binding affinity(RBA) for 50% displacement of [3H]-estradiol from Estrogen receptor compared to 17-beta-estradiol; type: protein assay; how it was run: as §4
[26] = test system: MDA-MB-231; test: Cytostatic effect on hormone-independent MDA-MB 231 human breast cancer cell proliferation at5x10E-6M; type: functional; how it was run: as §2
[27] = target: T2, Androgen receptor (Mus musculus); test: Relative effect on seminal vesicle weight in adult and castrated mice at 1000 ug dose; type: functional, tissue-based; how it was run: as §7
[28] = test system: MCF7; test: Effect on [3H]thymidine incorporation into MCF-7 human breast cancer cells at 5x10E-6M; type: functional; how it was run: as §1
[29] = target: T1, Estrogen receptor (Mus musculus); test: as §5; type: functional; how it was run: as §6; remark: listed apart in the source
[30] = target: T1, Estrogen receptor (Mus musculus); test: (§10) Estrogenic activity in uterotrophic assay in immature mice at 50.0 ug subcutaneous dose; type: functional; how it was run: as §6
[31] = target: T1, Estrogen receptor (Mus musculus); test: as §10; type: functional; how it was run: as §6; remark: listed apart in the source
[32] = target: T1, Estrogen receptor (Mus musculus); test: as §9; type: functional; how it was run: as §6; remark: listed apart in the source
[33] = target: T2, Androgen receptor (Mus musculus); test: Relative effect on seminal vesicle weight in adult and castrated mice at 100 ug dose; type: functional, tissue-based; how it was run: as §7
[34] = target: T1, Estrogen receptor (Mus musculus); test: Estrogenic activity in uterotrophic assay in immature mice at 125 ug subcutaneous dose; type: functional; how it was run: as §6
[35] = target: T1, Estrogen receptor (Mus musculus); test: Inhibition of 0.4 ug estrone-stimulated uterine growth in mice at 40.0 ug subcutaneous dose; type: functional; how it was run: as §3
[36] = target: T1, Estrogen receptor (Mus musculus); test: (§11) Estrogenic activity in uterotrophic assay in immature mice at 40.0 ug subcutaneous dose; type: functional; how it was run: as §6
[37] = target: T1, Estrogen receptor (Mus musculus); test: as §11; type: functional; how it was run: as §6; remark: listed apart in the source

SMILES	T/C [1]	T/C [2]	T/C [3]	T/C [5]	T/C [6]	T/C [7]	T/C [8]	T/C [10]	T/C [13]	RBA [15]	RBA [20]	T/C [21]	RBA [25]	T/C [26]	T/C [28]	Effect [29]	further results
CC/C(=C(\c1ccccc1)c1ccc(OCCN(C)C)cc1)c1ccccc1 [TAMOXIFEN]	97%	46%	94%	17%	107%	51%	100%										T/C [4]: 5%
CCC1Cc2cc(OC(C)=O)ccc2-c2cc3ccc(OC(C)=O)cc3n21 (stereo not given)	8%	42%	11%	6%	98%	67%	93%	2%	39%	0.05	2.5	11%	4	11%	24%	11.5	inhibition [9]: 31%; inhibition [11]: 2.8%; inhibition [12]: 21%; inhibition [14]: 6.8%; Effect [16]: 49.6; Relative seminal vesicle weight [17]: 200; inhibition [18]: 17.4%; Effect [19]: 44.5; Effect [22]: 40.5; Effect [23]: 15.7; inhibition [24]: 12%; Relative seminal vesicle weight [27]: 121; Effect [30]: 18.5; Effect [31]: 18.5; Effect [32]: 48.2; Relative seminal vesicle weight [33]: 156
CC(=O)Oc1cc2c(cc1OC(C)=O)-c1cc3cc(OC(C)=O)c(OC(C)=O)cc3n1CC2											< 0.01		< 0.01				
CC(=O)Oc1ccc2c(c1)cc1n2CCc2cc(OC(C)=O)c(OC(C)=O)cc2-1										< 0.01	< 0.01		0.15				
CC(=O)Oc1ccc2cc3n(c2c1)CCc1cc(OC(C)=O)c(OC(C)=O)cc1-3											< 0.01		0.05				
CC(=O)Oc1ccc2c(c1)CCn1c-2cc2ccc(OC(C)=O)cc21										0.01	0.2		0.16				
CC(=O)Oc1ccc2c(c1)CCn1c-2cc2cc(OC(C)=O)c(OC(C)=O)cc21											< 0.01		0.01				
CCC1Cc2cc(OC(C)=O)c(OC(C)=O)cc2-c2cc3cc(OC(C)=O)ccc3n21 (stereo not given)	38%	95%	51%	22%	100%	89%	77%	3%	39%	0.04	< 0.01	35%	2.9	62%	11%	21.2	inhibition [11]: 11.7%; Effect [34]: 55.8; inhibition [35]: 15.7%; Effect [36]: 42.8; Effect [37]: 49.7
CCC1Cn2c(cc3cc(OC(C)=O)ccc32)-c2ccc(OC(C)=O)cc21 (stereo not given)	25%		45%	31%				7%	97%	< 0.01	< 0.01	90%	2.5	88%	95%	16.8	inhibition [9]: 23.3%; inhibition [14]: 22.4%; Effect [16]: 50.9; inhibition [18]: 18.7%; Effect [19]: 44.1; Effect [22]: 46.1; Effect [23]: 21.5; Effect [30]: 42.5; Effect [31]: 24.1; Effect [32]: 42.7
